In ChEMBL document CHEMBL4130355, “Development of a series of novel 4-anlinoquinazoline derivatives possessing quinazoline skeleton: Design, synthesis, EGFR kinase inhibitory efficacy, and evaluation of anticancer activities in vitro” (Eur J Med Chem, 2017):
The source made the active and inactive calls. No cut-off for these calls is given here.

Key:
[1] = system: HepG2; assay: Induction of apoptosis in human HepG2 cells assessed as intracellular free Ca2+ levels at 2.5 uM after 48 hrs by FL1 channel/FACS analysis (reference value: 14.2%); type: functional
Outline: (§1)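 HepG2 seeded at 5.0 × 10^5 cells/mL, 24 h at 37 °C in 5% CO2, then treated 48 h (2.5–20 µM). Harvested cells were washed in ice-cold PBS and loaded with 4 µM Fluo-3/AM for 30 min. After trypsinizing, they were washed twice and resuspended in HEPES, and fluorescence was measured in the FL-1 channel by flow cytometry. Values are averages of at least three independent experiments.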

[2] = system: HepG2; assay: Cell cycle arrest in human HepG2 assessed as accumulation at G2/M phase at 5 uM after 48 hrs by propidium iodide-staining based flow cytometry (reference value: 9.13%); type: functional
Outline: (§2)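 HepG2 cells at 5.0 × 10^5/well were grown 24 h, then treated at 0, 2.5, 5.0 or 10.0 µM for 48 h alongside medium-only wells. Cells fixed in 70% ice-cold ethanol for ≥24 h, treated with RNase A at 37 °C for 30 min, then stained with propidium iodide for 30 min at 4 °C in the dark. DNA content read by flow cytometry. Average of at least three experiments.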

[3] = system: A549; assay: Antiproliferative activity against human A549 cells at 50 uM after 24 hrs by MTT assay relative to control; type: functional
Outline: (§3)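 MTT assay in triplicate wells. Cells (2 × 10^3/well) were attached 24 h, then treated at 0.1, 1, 10, 50 or 100 µM for 24, 48 or 72 h. MTT added for 4 h, SDS solubilisation, absorbance at 570/650 nm. Inhibition = 1 − (OD treated − blank)/(OD control − blank). Reported as mean ± SD of three independent experiments.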

[4] = system: HepG2; assay: Induction of apoptosis in human HepG2 cells assessed as intracellular free Ca2+ levels at 20 uM after 48 hrs by FL1 channel/FACS analysis (reference value: 14.2%); type: functional; outline: as §1
[5] = biological target: T1, Epidermal growth factor receptor (Homo sapiens, UniProt P00533); settings: HEK293, at 0.1 µM
[6] = system: HepG2; assay: Antiproliferative activity against human HepG2 cells at 0.1 uM after 48 hrs by MTT assay realtive to control; type: functional; outline: as §3
[7] = system: HepG2; assay: Antiproliferative activity against human HepG2 cells after 72 hrs by MTT assay; type: functional, cell-based; settings: HepG2, 72 h
[8] = system: DU-145; assay: Antiproliferative activity against human DU145 cells after 72 hrs by MTT assay; type: functional, cell-based; settings: DU-145, 72 h
[9] = system: A549; assay: Antiproliferative activity against human A549 cells at 1 uM after 48 hrs by MTT assay relative to control; type: functional; outline: as §3
[10] = system: HepG2; assay: Antiproliferative activity against human HepG2 cells at 0.1 uM after 24 hrs by MTT assay realtive to control; type: functional; outline: as §3
[11] = system: HepG2; assay: Induction of apoptosis in human HepG2 cells assessed as viable cells at 5 uM after 48 hrs by Annexin V-FITC/propidium iodide double staining-based flow cytometry (reference value: 86.4%); type: functional; settings: HepG2, 48 h, read-out: Activity
[12] = system: A549; assay: Antiproliferative activity against human A549 cells at 100 uM after 24 hrs by MTT assay relative to control; type: functional; outline: as §3
[13] = system: HepG2; assay: Cell cycle arrest in human HepG2 assessed as accumulation at G2/M phase at 10 uM after 48 hrs by propidium iodide-staining based flow cytometry (reference value: 9.13%); type: functional; outline: as §2
[14] = system: HepG2; assay: Cytotoxicity against human HepG2 cells at 2.5 uM after 48 hrs by LDH release assay (reference value: 100%); type: functional
Outline: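 LDH release. HepG2 cells at 1.0 × 10^5/well were incubated 24 h at 37 °C, then treated at 2.5–40 µM for 48 h. Cells lysed with 2% lysate for 1 h gave the full-release (100%) reference; medium-only cells were the low control. LDH in the supernatant was measured per kit. Triplicates, three independent repeats.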

[15] = system: HepG2; assay: Cell cycle arrest in human HepG2 assessed as accumulation at G0/G1 phase at 2.5 uM after 48 hrs by propidium iodide-staining based flow cytometry (reference value: 69.40%); type: functional; outline: as §2
[16] = system: HepG2; assay: Antiproliferative activity against human HepG2 cells at 100 uM after 24 hrs by MTT assay realtive to control; type: functional; outline: as §3
[17] = biological target: T1, Epidermal growth factor receptor; settings: HEK293, at 1 pM
[18] = system: HepG2; assay: Antiproliferative activity against human HepG2 cells at 50 uM after 72 hrs by MTT assay realtive to control; type: functional; outline: as §3
[19] = system: HepG2; assay: Induction of apoptosis in human HepG2 cells assessed as early apoptotic cells at 5 uM after 48 hrs by Annexin V-FITC/propidium iodide double staining-based flow cytometry (reference value: 8.7%); type: functional
[20] = Antiproliferative activity against human CCC-HPF1 cells after 72 hrs by MTT assay; type: ADME, cell-based; settings: CCC-HPF-1, 72 h
[21] = system: HepG2; assay: Induction of mitochondrial membrane potential loss in human HepG2 cells assessed as mitochondrial membrane potential levels at 20 uM after 48 hrs by rhodamine-123 dye based FACS analysis (reference value: 90.4%); type: functional
[22] = system: HepG2; assay: Induction of apoptosis in human HepG2 cells assessed as early apoptotic cells at 2.5 uM after 48 hrs by Annexin V-FITC/propidium iodide double staining-based flow cytometry (reference value: 8.7%); type: functional
[23] = system: A549; assay: Antiproliferative activity against human A549 cells at 100 uM after 48 hrs by MTT assay relative to control; type: functional; outline: as §3
[24] = system: A549; assay: Antiproliferative activity against human A549 cells at 1 uM after 72 hrs by MTT assay relative to control; type: functional; outline: as §3
[25] = system: HepG2; assay: Induction of apoptosis in human HepG2 cells after 48 hrs by AnnexinV-FITC/propidium iodide double staining-based flow cytometry; type: functional, cell-based
[26] = system: HepG2; assay: Antiproliferative activity against human HepG2 cells at 1 uM after 72 hrs by MTT assay realtive to control; type: functional; outline: as §3
[27] = biological target: T1, Epidermal growth factor receptor; settings: HEK293, at 0.01 µM
[28] = system: HepG2; assay: Induction of apoptosis in human HepG2 cells assessed as convoluted nuclei formation at 2.5 to 20 uM after 48 hrs by Hoechst 33342/propidium iodide double staining based laser scanning confocal microscopy; type: functional, cell-based
Outline: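 HepG2 plated at 5.0 × 10^4 cells/well in DMEM with 10% FBS, 24 h at 37 °C, then treated 48 h (2.5–20 µM). After two ice-cold PBS washes, cells were stained with Hoechst 33342/PI mixed 1:1 for 30 min at 37 °C in the dark, washed three times, and imaged by laser scanning confocal microscopy at 200×.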

[29] = system: HepG2; assay: Antiproliferative activity against human HepG2 cells at 50 uM after 48 hrs by MTT assay realtive to control; type: functional; outline: as §3
[30] = system: HepG2; assay: Cell cycle arrest in human HepG2 assessed as accumulation at G2/M phase at 2.5 uM after 48 hrs by propidium iodide-staining based flow cytometry (reference value: 9.13%); type: functional; outline: as §2
[31] = system: A549; assay: Antiproliferative activity against human A549 cells at 10 uM after 72 hrs by MTT assay relative to control; type: functional; outline: as §3

T1 sequence (P00533 whole entry): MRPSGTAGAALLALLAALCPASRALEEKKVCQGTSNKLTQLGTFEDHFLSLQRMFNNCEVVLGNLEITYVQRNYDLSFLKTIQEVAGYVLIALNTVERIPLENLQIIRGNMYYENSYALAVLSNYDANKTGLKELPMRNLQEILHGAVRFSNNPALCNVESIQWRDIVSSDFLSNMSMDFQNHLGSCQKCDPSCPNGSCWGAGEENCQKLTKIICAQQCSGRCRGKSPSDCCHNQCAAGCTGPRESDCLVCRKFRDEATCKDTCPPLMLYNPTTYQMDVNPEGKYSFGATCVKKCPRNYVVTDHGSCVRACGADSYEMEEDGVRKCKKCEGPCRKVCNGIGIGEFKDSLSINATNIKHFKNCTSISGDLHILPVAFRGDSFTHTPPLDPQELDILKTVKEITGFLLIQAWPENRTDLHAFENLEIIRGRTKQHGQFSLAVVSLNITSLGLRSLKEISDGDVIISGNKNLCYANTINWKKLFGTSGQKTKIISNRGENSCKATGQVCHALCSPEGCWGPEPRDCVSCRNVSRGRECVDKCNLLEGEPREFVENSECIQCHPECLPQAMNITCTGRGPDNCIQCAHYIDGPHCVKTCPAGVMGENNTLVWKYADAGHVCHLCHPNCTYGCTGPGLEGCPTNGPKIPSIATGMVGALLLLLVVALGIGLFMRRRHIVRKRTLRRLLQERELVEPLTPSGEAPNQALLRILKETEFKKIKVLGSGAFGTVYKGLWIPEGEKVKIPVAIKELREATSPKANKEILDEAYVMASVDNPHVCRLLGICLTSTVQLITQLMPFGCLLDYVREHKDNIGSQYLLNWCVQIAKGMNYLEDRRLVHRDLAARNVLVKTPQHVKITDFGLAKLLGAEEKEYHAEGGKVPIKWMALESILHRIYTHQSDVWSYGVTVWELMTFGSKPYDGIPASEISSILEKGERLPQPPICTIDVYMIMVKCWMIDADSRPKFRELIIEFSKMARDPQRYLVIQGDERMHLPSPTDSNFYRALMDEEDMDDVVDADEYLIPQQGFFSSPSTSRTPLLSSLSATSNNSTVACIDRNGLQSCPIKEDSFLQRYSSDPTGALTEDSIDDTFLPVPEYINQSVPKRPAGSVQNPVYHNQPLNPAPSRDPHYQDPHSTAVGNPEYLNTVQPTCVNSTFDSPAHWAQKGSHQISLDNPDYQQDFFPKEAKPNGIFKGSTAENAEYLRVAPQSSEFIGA

COc1cc2c(Nc3ccc(C#N)cc3)ncnc2cc1OCCCN1CCC(c2ccccc2)CC1
Activity [1]: 41.7%
Activity [2]: 9.37%
Activity [3]: 85.3%
Activity [4]: 52.7%
inhibition [5]: 73.1%
Activity [6]: 5.7%
IC50 [7]: 4.61 to 5.29 µM
IC50 [8]: 6.79 µM
Activity [9]: 2.9%
Activity [10]: 4.4%
viability at 5 µM [11]: 17.3%
Activity [12]: 91.8%
Activity [13]: 9.57%
Activity [14]: 39.65%
Activity [15]: 67.07%
Activity [16]: 101%
inhibition [17]: 16%
Activity [18]: 96.5%
Activity [19]: 80.7%
IC50 [20]: 28 µM
Activity [21]: 55.9%
Activity [22]: 48.6%
Activity [23]: 91.4%
Activity [24]: 1.5%
Activity [25]: Dose-dependent effect
Activity [26]: 13.7%
inhibition [27]: 61.8%
Activity [28]: Active
Activity [29]: 108%
Activity [30]: 10.49%
Activity [31]: 34.1%
